From ChEMBL document CHEMBL5537199, “Discovery and SAR Study of Boronic Acid-Based Selective PDE3B Inhibitors from a Novel DNA-Encoded Library” (J Med Chem, 2024) come the findings set out here.

Calls of active or inactive are those of the source. The calls are words filed in the database; no cut-off is given here. Bounds are passed on as bounds.

A short description of assay [1]: Selectivity ratio of inhibition for PDE3A (M1 to Q1141 residues) (unknown origin) by RF-MS assay to inhibition for PDE3B (M1 to E1112 residues) (unknown origin) by RF-MS assay.
Assay [2] addresses T1, cGMP-inhibited 3',5'-cyclic phosphodiesterase 3B (Homo sapiens, UniProt Q13370). Put plainly: Inhibition of full-length PDE3B (M1 to E1112 residues) (unknown origin) using FAM-cAMP as substrate incubated for 120 mins by TR-FRET IMAP assay. The essentials: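 Buffer 50 mM Tris-HCl pH 7.5, 8.3 mM MgCl2, 1.7 mM EGTA, 0.05% BSA. Compounds run as a concentration curve with a top final concentration of 100 μM. DMSO and 10 μM trequinsin served as controls. Terbium TR-FRET ratio read at 520:490 nm.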
Target sequence in this assay (Q13370 whole entry, the tested form may be a part): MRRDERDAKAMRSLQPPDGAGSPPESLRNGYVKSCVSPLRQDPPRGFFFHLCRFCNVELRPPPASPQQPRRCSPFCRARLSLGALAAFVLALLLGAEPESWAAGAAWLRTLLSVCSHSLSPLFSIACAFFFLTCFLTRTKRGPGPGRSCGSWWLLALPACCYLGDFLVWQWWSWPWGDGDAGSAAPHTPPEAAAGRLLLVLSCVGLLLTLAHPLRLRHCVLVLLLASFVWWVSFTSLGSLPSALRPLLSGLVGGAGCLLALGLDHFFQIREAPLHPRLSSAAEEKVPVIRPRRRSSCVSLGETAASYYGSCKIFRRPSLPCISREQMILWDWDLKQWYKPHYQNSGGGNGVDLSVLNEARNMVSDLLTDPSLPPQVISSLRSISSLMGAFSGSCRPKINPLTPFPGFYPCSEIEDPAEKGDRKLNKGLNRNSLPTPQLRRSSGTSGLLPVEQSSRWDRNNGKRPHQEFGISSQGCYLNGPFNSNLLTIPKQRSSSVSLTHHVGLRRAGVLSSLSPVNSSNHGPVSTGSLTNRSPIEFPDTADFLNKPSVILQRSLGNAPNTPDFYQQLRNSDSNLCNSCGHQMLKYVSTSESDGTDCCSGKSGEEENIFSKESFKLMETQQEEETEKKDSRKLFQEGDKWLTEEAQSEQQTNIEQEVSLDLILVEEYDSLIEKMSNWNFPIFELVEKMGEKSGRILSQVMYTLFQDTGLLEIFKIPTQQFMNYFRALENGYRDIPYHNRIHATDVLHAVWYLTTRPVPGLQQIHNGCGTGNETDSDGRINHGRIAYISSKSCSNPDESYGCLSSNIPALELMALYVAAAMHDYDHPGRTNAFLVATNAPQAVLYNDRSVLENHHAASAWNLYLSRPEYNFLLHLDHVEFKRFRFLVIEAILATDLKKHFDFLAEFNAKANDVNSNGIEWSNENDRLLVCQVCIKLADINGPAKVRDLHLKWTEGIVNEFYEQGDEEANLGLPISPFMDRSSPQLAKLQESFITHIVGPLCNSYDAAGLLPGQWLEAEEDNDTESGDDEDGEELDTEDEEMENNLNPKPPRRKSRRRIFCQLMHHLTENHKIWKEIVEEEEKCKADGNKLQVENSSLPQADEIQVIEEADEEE

The target in assay [3] is T1, cGMP-inhibited 3',5'-cyclic phosphodiesterase 3B. Put plainly: Inhibition of PDE3B (unknown origin) expression in adipocytes assessed as reduction in lipid hydrolysis at 10 uM. The format is cell-based.
Target sequence in this assay (Q13370 whole entry, looked up, the tested form may be a part): as the sequence (Q13370 whole entry, the tested form may be a part) above
A short description of assay [4]: Selectivity ratio of inhibition for PDE3A (M1 to Q1141 residues) (unknown origin) by IMAP assay to inhibition for PDE3B (M1 to E1112 residues) (unknown origin) by IMAP assay.
The target of assay [5] is cGMP-inhibited 3',5'-cyclic phosphodiesterase 3A (Homo sapiens, UniProt Q14432). Put plainly: Inhibition of PDE3A (M1 to Q1141 residues) (unknown origin) using FAM-cAMP as substrate incubated for 45 mins by TR-FRET IMAP assay. The essentials:
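Full-length PDE3A at 1.6 nM with 50 nM FAM-cAMP, 45 min reaction. Buffer 50 mM Tris-HCl pH 7.5, 8.3 mM MgCl2, 1.7 mM EGTA, 0.05% BSA. Compounds run as a concentration curve with a top final concentration of 100 μM. DMSO and 10 μM trequinsin served as controls. TR-FRET read at Ex 337 nm, Em 520/490 nm.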
Background: Time-resolved FRET reads energy transfer from a long-lived donor to a nearby acceptor.

Chain of cGMP-inhibited 3',5'-cyclic phosphodiesterase 3A (Q14432 whole entry, the tested form may be a part): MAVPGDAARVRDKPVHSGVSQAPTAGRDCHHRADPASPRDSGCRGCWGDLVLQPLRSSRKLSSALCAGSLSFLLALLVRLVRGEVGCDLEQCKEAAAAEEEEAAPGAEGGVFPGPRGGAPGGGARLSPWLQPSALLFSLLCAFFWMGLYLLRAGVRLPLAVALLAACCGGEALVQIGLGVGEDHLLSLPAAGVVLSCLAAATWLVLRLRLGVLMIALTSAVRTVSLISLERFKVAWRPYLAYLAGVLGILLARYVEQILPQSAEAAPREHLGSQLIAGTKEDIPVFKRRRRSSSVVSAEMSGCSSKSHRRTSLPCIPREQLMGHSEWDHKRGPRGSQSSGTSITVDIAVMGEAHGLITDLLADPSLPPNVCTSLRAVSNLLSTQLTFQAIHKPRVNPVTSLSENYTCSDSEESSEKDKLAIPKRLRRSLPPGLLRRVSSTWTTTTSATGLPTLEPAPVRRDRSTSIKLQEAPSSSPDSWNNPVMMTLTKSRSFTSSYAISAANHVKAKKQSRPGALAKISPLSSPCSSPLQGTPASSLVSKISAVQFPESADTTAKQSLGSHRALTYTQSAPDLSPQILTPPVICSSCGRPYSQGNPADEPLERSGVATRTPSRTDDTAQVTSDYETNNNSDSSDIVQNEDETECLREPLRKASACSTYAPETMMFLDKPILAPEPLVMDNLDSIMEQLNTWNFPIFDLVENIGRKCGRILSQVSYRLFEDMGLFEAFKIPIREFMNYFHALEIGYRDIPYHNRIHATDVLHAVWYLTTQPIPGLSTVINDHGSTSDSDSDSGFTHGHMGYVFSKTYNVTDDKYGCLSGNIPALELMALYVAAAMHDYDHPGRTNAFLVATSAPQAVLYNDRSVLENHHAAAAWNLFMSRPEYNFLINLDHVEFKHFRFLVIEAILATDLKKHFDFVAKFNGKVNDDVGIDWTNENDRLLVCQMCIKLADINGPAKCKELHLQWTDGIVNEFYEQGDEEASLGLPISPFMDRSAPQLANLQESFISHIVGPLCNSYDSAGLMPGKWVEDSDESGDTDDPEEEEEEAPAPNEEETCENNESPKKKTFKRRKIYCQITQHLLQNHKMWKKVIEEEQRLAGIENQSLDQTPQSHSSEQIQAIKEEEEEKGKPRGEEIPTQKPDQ

As a reminder, the IC50 is the concentration that inhibits the measured activity by half. Read a high IC50 as a need for much substance. `COCC(C)NC(=O)c1cc(NC(=O)c2cc(OC)c3ccc(OC)cc3n2)cc(B(O)O)c1` (stereo unspecified): the figures for the Selectivity ratio in assay [1] and in assay [4] were 46 and greater than 300, respectively. The IC50 was 0.316 µM in assay [2] and greater than 100 µM in assay [5]. Moreover, in assay [3], the inhibition entry was “Active”.

`CC1CC(=O)NN=C1c1ccc(NC2=C(Cc3cccc(-c4ccccc4)c3)C(=O)CCC2)cc1` (stereo unspecified): the inhibition entry in assay [3] is “Active”.

For the compound `CNC(=O)[C@@H](NC(=O)c1cc(NC(=O)c2cc(C)c3ccccc3n2)cc(B(O)O)c1)C1CCCCC1`, the figures for the Selectivity ratio in assay [1] and in assay [4] were 1.1 and 0.7, respectively. For the same compound, the IC50 in assay [2] was 0.00794 µM; in assay [5], 0.00501 µM. For the same compound, the inhibition entry in assay [3] is “Active”.

In the case of `CNC(=O)[C@H](NC(=O)c1cc(NC(=O)c2cc(OC)c3ccc(OC)cc3n2)cc(B(O)O)c1)C1CCCCC1`, the Selectivity ratio came out at 78 in assay [1] and 37 in assay [4]. In addition, the IC50 in assay [2] was 0.316 µM; in assay [5], 10 µM.

Consider `CNC(=O)[C@@H](NC(=O)c1cc(NC(=O)c2cc(C)cc(C)c2OC)cc(B(O)O)c1)C1CCCCC1`, for which the Selectivity ratio in assay [1] came to 6.3; in assay [4], 3.4. Also, the IC50 in assay [2] was 0.316 µM; in assay [5] it was 1 µM.

For `COc1ccc2c(OC)cc(C(=O)Nc3cc(B(O)O)cc(C(=O)NCC(C)OC)c3)nc2c1` (stereo unspecified), the Selectivity ratio came to 25 in assay [1] and 14 in assay [4]. Also, the 50% inhibitory concentration (IC50) in assay [2] was 2 µM; in assay [5], 25.1 µM.

Turning to `CNC(=O)[C@@H](NC(=O)c1cc(NC(=O)c2ccc3ccc(OC)cc3c2)cc(B(O)O)c1)C1CCCCC1`, the results for the Selectivity ratio in assay [1] and in assay [4] were 1.9 and 1, respectively. In addition, the IC50 in assay [2] is 10 µM; in assay [5], 12.6 µM.

As for `COC[C@H](NC(=O)c1cc(NC(=O)c2cc(OC)c3ccc(OC)cc3n2)cc(B(O)O)c1)C(C)C`, the results for the Selectivity ratio in assay [1] and in assay [4] were 50 and greater than 190, respectively. Further, the IC50 in assay [2] is 0.501 µM; in assay [5], greater than 100 µM.

As to `COc1ccc2c(OC)cc(C(=O)Nc3cc(B(O)O)cc(C(=O)N(C)Cc4ccccc4)c3)nc2c1`, the values for the Selectivity ratio in assay [1] and in assay [4] were 62 and 21, respectively. In addition, the IC50 in assay [2] was 0.631 µM; in assay [5], 15.8 µM.

Take `CNC(=O)[C@H](NC(=O)c1cc(NC(=O)c2cc(C)cc(C)c2OC)cc(B(O)O)c1)C1CCCCC1`: the Selectivity ratio in assay [1] came to 6.6; in assay [4] it was 2.6. Also, the IC50 in assay [2] is 0.794 µM; in assay [5], 2 µM.

On to `COc1ccc2c(OC)cc(C(=O)Nc3cc(B(O)O)cc(C(N)=O)c3)nc2c1`, for which the results for the Selectivity ratio in assay [1] and in assay [4] were 45 and greater than 51, respectively. Moreover, the results for the IC50 in assay [2] and in assay [5] were 2 µM and greater than 100 µM, respectively.

For the compound `COC(=O)c1cc(NC(=O)c2cc(OC)c3ccc(OC)cc3n2)cc(B(O)O)c1`, the Selectivity ratio in assay [1] is greater than 177; in assay [4] it was greater than 52. For the same compound, the IC50 in assay [2] is 2 µM; in assay [5], greater than 100 µM.

Consider `CNC(=O)[C@@H](C)NC(=O)c1cc(NC(=O)c2cc(OC)c3ccc(OC)cc3n2)cc(B(O)O)c1`, for which the Selectivity ratio in assay [1] was 26; in assay [4], 24. In addition, the IC50 in assay [2] was 1 µM; in assay [5] it was 25.1 µM.
